What was measured:
Cytochrome P450 3A4 = Cytochrome P450 3A4 (Homo sapiens, UniProt P08684); assay: Inhibition of CYP3A4 (unknown origin); format: ADME
[1] = AUC (0 to infinity) in Sprague-Dawley rat at 0.25 mg/kg, iv; format: ADME, organism-based, Plasma; design: dose 0.25 mg/kg, route intravenous, time infinity; settings: Sprague-Dawley, plasma
[2] = Volume of distribution at steady state in Sprague-Dawley rat at 0.25 mg/kg, iv; format: ADME, organism-based; design: dose 0.25 mg/kg, route intravenous; settings: in vivo, read-out: Vdss
Outline: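 Male Sprague-Dawley rats were given a single IV dose of 0.25 mg/kg. The vehicle was DMSO, or for some compounds 20% (w/v) hydroxypropyl β-cyclodextrin in water adjusted to pH 3.5 with MSA. NC marks cases where the terminal disposition rate constant could not be characterized for lack of slope.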

Liver microsome [3] = assay: Stability in rat liver microsomes assessed as compound turnover rate; format: ADME
Liver microsome [4] = assay: Stability in human liver microsomes assessed as compound turnover rate; format: ADME
[5] = target: T1, Hepatocyte growth factor receptor (Homo sapiens, UniProt P08581); assay: Inhibition of recombinant c-Met kinase domain (unknown origin) incubated for 30 mins using gastrin peptide substrate by HTRF assay
T1 sequence (P08581 whole entry, the tested form may be a part): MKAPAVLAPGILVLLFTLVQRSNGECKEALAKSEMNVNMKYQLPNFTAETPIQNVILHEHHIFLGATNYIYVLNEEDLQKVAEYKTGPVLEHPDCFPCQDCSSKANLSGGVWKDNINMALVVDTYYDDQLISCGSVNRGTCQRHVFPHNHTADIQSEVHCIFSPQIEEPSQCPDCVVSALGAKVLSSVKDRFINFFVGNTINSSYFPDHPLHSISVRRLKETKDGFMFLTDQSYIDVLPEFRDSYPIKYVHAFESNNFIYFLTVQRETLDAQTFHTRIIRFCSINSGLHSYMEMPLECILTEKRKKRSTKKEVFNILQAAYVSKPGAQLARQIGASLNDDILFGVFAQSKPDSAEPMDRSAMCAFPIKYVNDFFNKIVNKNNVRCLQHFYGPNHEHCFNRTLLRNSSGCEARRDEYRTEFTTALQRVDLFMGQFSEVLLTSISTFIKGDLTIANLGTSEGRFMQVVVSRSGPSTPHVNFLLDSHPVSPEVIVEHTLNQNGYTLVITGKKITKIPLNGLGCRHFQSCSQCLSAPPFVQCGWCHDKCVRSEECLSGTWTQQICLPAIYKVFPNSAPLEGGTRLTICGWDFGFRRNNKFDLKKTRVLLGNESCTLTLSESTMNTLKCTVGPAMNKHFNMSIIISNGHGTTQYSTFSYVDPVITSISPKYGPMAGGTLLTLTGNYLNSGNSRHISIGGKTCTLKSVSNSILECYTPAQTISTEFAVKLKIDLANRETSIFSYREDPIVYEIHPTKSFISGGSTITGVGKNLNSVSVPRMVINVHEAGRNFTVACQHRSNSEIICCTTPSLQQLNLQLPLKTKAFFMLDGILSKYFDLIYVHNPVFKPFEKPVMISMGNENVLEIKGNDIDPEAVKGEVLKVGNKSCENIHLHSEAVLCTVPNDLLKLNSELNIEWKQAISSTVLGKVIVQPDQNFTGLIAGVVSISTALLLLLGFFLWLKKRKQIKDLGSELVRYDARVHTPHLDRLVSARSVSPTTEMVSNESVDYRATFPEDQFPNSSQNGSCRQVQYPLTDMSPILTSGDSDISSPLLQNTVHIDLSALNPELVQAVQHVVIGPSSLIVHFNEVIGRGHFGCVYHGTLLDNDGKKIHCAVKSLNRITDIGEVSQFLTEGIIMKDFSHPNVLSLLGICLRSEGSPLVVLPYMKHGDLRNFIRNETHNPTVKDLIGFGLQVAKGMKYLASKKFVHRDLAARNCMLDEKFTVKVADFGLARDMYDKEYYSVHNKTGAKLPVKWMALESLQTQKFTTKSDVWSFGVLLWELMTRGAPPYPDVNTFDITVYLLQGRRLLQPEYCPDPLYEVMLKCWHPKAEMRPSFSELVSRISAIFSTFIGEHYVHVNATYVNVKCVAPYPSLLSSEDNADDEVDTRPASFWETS

Cytochrome P450 2D6 = Cytochrome P450 2D6 (Homo sapiens, UniProt P10635); assay: Inhibition of CYP2D6 (unknown origin); format: ADME
Sequence of Cytochrome P450 2D6 (P10635 whole entry): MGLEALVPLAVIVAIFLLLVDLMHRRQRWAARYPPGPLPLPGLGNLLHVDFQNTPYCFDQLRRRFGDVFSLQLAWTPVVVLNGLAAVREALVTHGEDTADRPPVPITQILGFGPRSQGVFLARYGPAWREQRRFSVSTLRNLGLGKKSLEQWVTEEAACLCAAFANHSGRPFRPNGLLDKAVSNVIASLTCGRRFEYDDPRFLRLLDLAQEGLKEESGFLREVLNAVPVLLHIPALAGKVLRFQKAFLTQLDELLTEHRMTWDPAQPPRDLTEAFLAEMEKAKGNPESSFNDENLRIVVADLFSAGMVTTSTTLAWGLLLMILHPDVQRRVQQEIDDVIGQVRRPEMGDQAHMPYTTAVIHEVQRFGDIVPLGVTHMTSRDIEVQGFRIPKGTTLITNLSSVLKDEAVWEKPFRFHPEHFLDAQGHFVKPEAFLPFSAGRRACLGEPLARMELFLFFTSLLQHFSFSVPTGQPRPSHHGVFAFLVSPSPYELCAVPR

[6] = target: T1, Hepatocyte growth factor receptor; assay: Inhibition of HGF-stimulated c-Met autophosphorylation in serum starved human PC3 cells pre-incubated for 1 hr followed by human recombinant HGF stimulation for 10 mins by quantitative electrochemiluminescence immunoassay; format: cell-based, PC-3
Outline: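 Serum-starved PC-3 cells (plated in high-glucose DMEM/10% FBS, then 16 h in low-glucose DMEM with 0.1% BSA) were treated with a 10-point inhibitor dilution for 1 h at 37 °C. Cells were then stimulated with 200 ng/mL recombinant human HGF for 10 min and lysed. Phospho-c-Met was captured with biotinylated anti-c-Met and 4G10 by electrochemiluminescence. IC50, n ≥ 2.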

[7] = Clearance in Sprague-Dawley rat at 0.25 mg/kg, iv; format: ADME, organism-based; design: dose 0.25 mg/kg, route intravenous; settings: Sprague-Dawley, in vivo
[8] = Oral bioavailability in Sprague-Dawley rat at 2 mg/kg; format: ADME, organism-based; settings: in vivo
Outline: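 Male Sprague-Dawley rats given 2.0 mg/kg orally in 2% (w/v) hydroxypropylmethylcellulose, 1% (w/v) Tween 80 in water, pH 2.2 (adjusted with HCl or MSA). Some inhibitors instead used 10% (v/v) dimethylacetamide in the same vehicle.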

[9] = Half life in Sprague-Dawley rat at 0.25 mg/kg, iv; format: ADME, organism-based; design: dose 0.25 mg/kg, route intravenous; settings: in vivo
Liver microsome [10] = assay: Drug level in dog liver microsomes treated with 5-(8-Fluoro-3-(1-(3-methoxyquinolin-6-yl)ethyl)[1,2,4]-triazolo[4,3-a]pyridin-6-yl)-3-methylisoxazole assessed as compound formation in presence of NADPH by LC-MS/MS method; format: ADME, Canis lupus familiaris
Outline: (§1)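 Compound incubated with NADPH in mouse, rat, dog, monkey or human liver microsomes. Metabolites were identified by accurate mass spectrometry and MS/MS, and selected ion chromatograms were used to build metabolite profiles.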

[11] = Drug level in mouse liver microsomes treated with 5-(8-Fluoro-3-(1-(3-methoxyquinolin-6-yl)ethyl)[1,2,4]-triazolo[4,3-a]pyridin-6-yl)-3-methylisoxazole assessed as compound formation in presence of NADPH by LC-MS/MS method; format: ADME; outline: as §1
Liver microsome [12] = assay: Drug level in rat liver microsomes treated with 5-(8-Fluoro-3-(1-(3-methoxyquinolin-6-yl)ethyl)[1,2,4]-triazolo[4,3-a]pyridin-6-yl)-3-methylisoxazole assessed as compound formation in presence of NADPH by LC-MS/MS method; format: ADME; outline: as §1
Liver microsome [13] = assay: Drug level in human liver microsomes treated with 5-(8-Fluoro-3-(1-(3-(2-methoxyethoxy)quinolin-6-yl)ethyl)-[1,2,4]triazolo[4,3-a]pyridin-6-yl)-3-methylisoxazole assessed as compound formation in presence of NADPH by LC-MS/MS method; format: ADME; outline: as §1
Liver microsome [14] = assay: Drug level in rat liver microsomes treated with 5-(8-Fluoro-3-(1-(3-(2-methoxyethoxy)quinolin-6-yl)ethyl)-[1,2,4]triazolo[4,3-a]pyridin-6-yl)-3-methylisoxazole assessed as compound formation in presence of NADPH by LC-MS/MS method; format: ADME; outline: as §1
[15] = Drug level in monkey liver microsomes treated with 5-(8-Fluoro-3-(1-(3-(2-methoxyethoxy)quinolin-6-yl)ethyl)-[1,2,4]triazolo[4,3-a]pyridin-6-yl)-3-methylisoxazole assessed as compound formation in presence of NADPH by LC-MS/MS method; format: ADME, Macaca mulatta; settings: rhesus monkey; outline: as §1
[16] = Drug level in mouse liver microsomes treated with 5-(8-Fluoro-3-(1-(3-(2-methoxyethoxy)quinolin-6-yl)ethyl)-[1,2,4]triazolo[4,3-a]pyridin-6-yl)-3-methylisoxazole assessed as compound formation in presence of NADPH by LC-MS/MS method; format: ADME; outline: as §1
Liver microsome [17] = assay: Drug level in dog liver microsomes treated with 5-(8-Fluoro-3-(1-(3-(2-methoxyethoxy)quinolin-6-yl)ethyl)-[1,2,4]triazolo[4,3-a]pyridin-6-yl)-3-methylisoxazole assessed as compound formation in presence of NADPH by LC-MS/MS method; format: ADME, Canis lupus familiaris; outline: as §1

Sequence of Cytochrome P450 3A4 (P08684 whole entry): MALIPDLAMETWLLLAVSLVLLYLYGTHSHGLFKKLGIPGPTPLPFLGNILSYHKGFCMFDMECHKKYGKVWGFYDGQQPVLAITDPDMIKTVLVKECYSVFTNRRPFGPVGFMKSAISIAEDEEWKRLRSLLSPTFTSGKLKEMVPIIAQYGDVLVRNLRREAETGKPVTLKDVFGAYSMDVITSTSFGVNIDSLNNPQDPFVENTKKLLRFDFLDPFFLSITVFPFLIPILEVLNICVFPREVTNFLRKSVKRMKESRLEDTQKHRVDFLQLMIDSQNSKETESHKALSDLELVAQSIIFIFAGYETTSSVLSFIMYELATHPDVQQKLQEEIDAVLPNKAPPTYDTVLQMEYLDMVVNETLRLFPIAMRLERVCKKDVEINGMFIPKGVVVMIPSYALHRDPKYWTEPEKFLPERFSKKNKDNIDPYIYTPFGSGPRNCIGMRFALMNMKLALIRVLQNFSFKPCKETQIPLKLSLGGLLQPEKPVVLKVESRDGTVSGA

| AUC(0-inf) [1] [µM·h] | Vd [2] [L/kg] | IC50 [5] [nM] | IC50 [6] [nM] | clearance [7] [mL/min/kg] | bioavailability [8] [%] | half-life [9] [h] | Structure (SMILES) | also measured |
| --- | --- | --- | --- | --- | --- | --- | --- | --- |
| 101 | 0.09 | 3 | 8 | < 0.167 | 35 | – | COc1cnc2ccc(C(F)(F)c3nnc4c(F)cc(-c5cc(C)no5)cn34)cc2c1 | inhibition (INH) (Cytochrome P450 3A4): Not Active; Stability (Liver microsome [3]): Stable; Stability (Liver microsome [4]): Stable; inhibition (INH) (Cytochrome P450 2D6): Not Active |
| 6.5 | 0.18 | 2 | 7 | 1.5 | 9 | 1.5 | COc1cnc2ccc(C(F)(F)c3nnc4c(F)cc(-c5cscn5)cn34)cc2c1 | inhibition (INH) (Cytochrome P450 3A4): Not Active; Stability (Liver microsome [3]): Stable; Stability (Liver microsome [4]): Stable; inhibition (INH) (Cytochrome P450 2D6): Not Active |
| – | – | 780 | – | – | – | – | Cc1cc(-c2cc(F)c3nnc([C@@](C)(F)c4ccc5ncccc5c4)n3c2)sn1 | – |
| 0.52 | 1.25 | 5 | 4 | 22.2 | 10 | 1.1 | COc1cnc2ccc([C@@](C)(F)c3nnc4c(F)cc(-c5cc(C)ns5)cn34)cc2c1 | – |
| 2.4 | 0.79 | 2 | 3 | 4.17 | 38 | 2.7 | COc1cnc2ccc([C@@](C)(F)c3nnc4c(F)cc(-c5cc(C)no5)cn34)cc2c1 | – |
| 2.5 | 0.64 | 5 | 7 | 4.5 | 27 | 2.2 | COc1cnc2ccc([C@@](C)(F)c3nnc4c(F)cc(-c5cnn(C)c5)cn34)cc2c1 | – |
| 0.44 | 0.38 | 7 | 12 | 25.5 | – | 0.33 | Cc1cc(-c2cc(F)c3nnc([C@@H](C)c4ccc5ncccc5c4)n3c2)sn1 | – |
| 10.5 | – | 9 | 22 | – | – | 2.8 | COc1cnc2ccc([C@H](C)c3nnc4c(F)cc(-c5cc(C)ns5)cn34)cc2c1 | – |
| 2.7 | 0.37 | 1 | 4 | 4.33 | 27 | 1.3 | COc1cnc2ccc([C@H](C)c3nnc4c(F)cc(-c5cn(C)cn5)cn34)cc2c1 | – |
| 4.5 | 0.25 | 2 | 15 | 2.33 | 13 | 1.8 | COc1cnc2ccc([C@H](C)c3nnc4c(F)cc(-c5cnn(C)c5)cn34)cc2c1 | – |
| – | – | 370 | – | – | – | – | COc1cnc2ccc([C@@H](C)c3nnc4c(F)cc(-c5cc(C)no5)cn34)cc2c1 | – |
| – | – | > 400 | – | – | – | – | Cc1cc(-c2cc(F)c3nnc(C(C)(C)c4ccc5ncc(O)cc5c4)n3c2)on1 | – |
| – | – | 93 | – | – | – | – | COc1cnc2ccc(C3(c4nnc5c(F)cc(-c6cc(C)no6)cn45)CC3)cc2c1 | – |
| – | – | 28 | 67 | – | – | – | CC[C@@H](c1ccc2ncc(OC)cc2c1)c1nnc2c(F)cc(-c3cc(C)no3)cn12 | – |
| – | – | – | – | – | – | – | Cc1cc(-c2cc(F)c3nnc([C@@H](C)c4ccc5ncc(O)cc5c4)n3c2)on1 | Drug metabolism (Liver microsome [10]): metabolite_detected; Drug metabolism [11]: metabolite_detected; Drug metabolism (Liver microsome [12]): metabolite_detected |
| – | – | – | – | – | – | – | COc1cnc2ccc([C@H](C)c3nnc4c(F)cc(-c5cc(CO)no5)cn34)cc2c1 | Drug metabolism (Liver microsome [10]): metabolite_detected; Drug metabolism [11]: metabolite_detected; Drug metabolism (Liver microsome [12]): metabolite_detected |
| – | – | – | – | – | – | – | Cc1cc(-c2cc(F)c3nnc([C@@H](C)c4ccc5ncc(OCCO)cc5c4)n3c2)on1 | Drug metabolism (Liver microsome [13]): metabolite_detected; Drug metabolism (Liver microsome [14]): metabolite_detected; Drug metabolism [15]: metabolite_detected; Drug metabolism [16]: metabolite_detected; Drug metabolism (Liver microsome [17]): metabolite_detected |
| – | – | – | – | – | – | – | Cc1cc(-c2cc(F)c3nnc([C@@H](C)c4ccc5ncc(OCC(=O)O)cc5c4)n3c2)on1 | Drug metabolism (Liver microsome [13]): metabolite_detected; Drug metabolism (Liver microsome [14]): metabolite_detected; Drug metabolism [15]: metabolite_detected; Drug metabolism [16]: metabolite_detected; Drug metabolism (Liver microsome [17]): metabolite_detected |
